Data as given in ChEMBL document CHEMBL3045116, “Synthesis and biological evaluation of 2-(5-substituted-1-((diethylamino)methyl)-2-oxoindolin-3-ylidene)-N-substituted-hydrazinecarbothioamides” (Med Chem Res, 2013).

Tests used:
[1] = tested on: Influenza B virus; assay: Antiviral activity against Influenza B virus infected in MDCK cells assessed as reduction of virus-induced cytopathic effect after 3 days by colorimetric formazan-based MTS assay; type: functional, organism-based; details: 72 h
Outline: (§1)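 Confluent cell monolayers were infected with 100 CCID50 of virus, and serial dilutions of compound were added at the time of infection.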

[2] = tested on: Aspergillus niger; assay: Antifungal activity against Aspergillus niger assessed as growth inhibition at 50 ug/ml by cup-plate method (reference value: 8 to 10 mm); type: functional; details: read-out: DIZ
[3] = tested on: Bacillus subtilis; assay: Antibacterial activity against Bacillus subtilis assessed as growth inhibition at 50 ug/ml by cup-plate method (reference value: 8 to 10 mm); type: functional; details: read-out: DIZ
[4] = tested on: Human alphaherpesvirus 1; assay: Antiviral activity against acyclovir-resistant thymidine kinase negative Human herpesvirus 1 strain KOS infected human HEL cells assessed as reduction of virus-induced cytopathic effect after 3 days by colorimetric formazan-based MTS assay; type: functional, organism-based; details: Human alphaherpesvirus 1, KOS, 72 h; outline: as §1
[5] = tested on: Escherichia coli; assay: Antibacterial activity against Escherichia coli assessed as growth inhibition at 50 ug/ml by cup-plate method (reference value: 8 to 10 mm); type: functional; details: read-out: DIZ
[6] = tested on: Staphylococcus aureus; assay: Antibacterial activity against Staphylococcus aureus assessed as growth inhibition at 50 ug/ml by cup-plate method (reference value: 8 to 10 mm); type: functional; details: read-out: DIZ
[7] = tested on: Salmonella typhi; assay: Antibacterial activity against Salmonella enterica subsp. enterica serovar Typhi assessed as growth inhibition at 50 ug/ml by cup-plate method (reference value: 8 to 10 mm); type: functional; details: read-out: DIZ
[8] = tested on: Respiratory syncytial virus; assay: Antiviral activity against Respiratory syncytial virus infected human HeLa cells assessed as reduction of virus-induced cytopathic effect after 3 days by colorimetric formazan-based MTS assay; type: functional, organism-based; details: 72 h; outline: as §1
[9] = tested on: Vesicular stomatitis virus; assay: Antiviral activity against Vesicular stomatitis virus infected human HEL cells assessed as reduction of virus-induced cytopathic effect after 3 days by colorimetric formazan-based MTS assay; type: functional, organism-based; details: 72 h; outline: as §1
[10] = Cytotoxicity against Felis catus (cat) CRFK cells assessed as change in cellular morphology; type: cell-based; details: crfk
Outline: (§2)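 Uninfected cells were exposed to compound in parallel with the antiviral cultures. The read-out is the minimum cytotoxic concentration that causes a microscopically detectable alteration of normal cell morphology.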

[11] = Inhibition of beta lactamase assessed as time for decolorization of iodine (reference value: 79.5 secs)
[12] = tested on: Influenza A virus; assay: Antiviral activity against Unidentified Influenza A virus (H1N1) infected MDCK cells assessed as reduction of virus-induced cytopathic effect after 3 days by colorimetric formazan-based MTS assay; type: functional, organism-based; details: 72 h; outline: as §1
[13] = (§3) Cytotoxicity against Homo sapiens (human) HeLa cells assessed as change in cellular morphology; type: cell-based; details: HeLa cells; outline: as §2
[14] = tested on: HeLa; assay: as §3; type: cell-based; details: hela; outline: as §2
[15] = tested on: Proteus vulgaris; assay: Antibacterial activity against Proteus vulgaris assessed as growth inhibition at 50 ug/ml by cup-plate method (reference value: 8 to 10 mm); type: functional; details: read-out: DIZ
[16] = tested on: L1210; assay: Cytotoxicity against Mus musculus (mouse) L1210 cells assessed as growth inhibition after 48 hr by coulter counter analysis; type: functional, cell-based; details: L1210, 48 h
Outline: (§4)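 Cells in growth medium were allowed to proliferate with variable compound amounts at 37 °C in a humidified CO2 atmosphere. Incubation ran 48 h for L1210, 72 h for CEM and 96 h for HeLa. Cells were then counted with a Coulter counter.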

[17] = tested on: Vaccinia virus; assay: Antiviral activity against Vaccinia virus infected human HEL cells assessed as reduction of virus-induced cytopathic effect after 3 days by colorimetric formazan-based MTS assay; type: functional, organism-based; details: Orthopoxvirus vaccinia, 72 h; outline: as §1
[18] = tested on: Influenza A virus H3N2; assay: Antiviral activity against Influenza A virus H3N2 infected MDCK cells assessed as reduction of virus-induced cytopathic effect after 3 days by colorimetric formazan-based MTS assay; type: functional, organism-based; details: 72 h; outline: as §1
[19] = tested on: Felid alphaherpesvirus 1; assay: Antiviral activity against Felid herpesvirus 1 infected cat CRFK cells assessed as reduction of virus-induced cytopathic effect after 3 days by colorimetric formazan-based MTS assay; type: functional, organism-based; details: Felid alphaherpesvirus 1, CRFK, 72 h
Outline: (§5)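 Cells grown to confluency in 96-well plates ([…], Vero for lines 9–10) were infected with 100 CCID50 of virus, and serial compound dilutions were added at infection. Plates were incubated at 37 °C for 3 days, until complete CPE appeared in untreated virus controls.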

[20] = tested on: Candida albicans; assay: Antifungal activity against Candida albicans assessed as growth inhibition at 50 ug/ml by cup-plate method (reference value: 8 to 10 mm); type: functional; details: read-out: DIZ
[21] = Inhibition of beta lactamase assessed as increase in time taken for iodine decolorization relative to control; set-up: concentration or dose not given beside the values; details: concentration not given here
[22] = tested on: Mammalian orthoreovirus 1; assay: Antiviral activity against Mammalian orthoreovirus 1 infected African green monkey Vero cells assessed as reduction of virus-induced cytopathic effect after 3 days by colorimetric formazan-based MTS assay; type: functional, organism-based; details: Mammalian orthoreovirus 1, Vero, 72 h; outline: as §5
[23] = (§6) Cytotoxicity against MDCK cells assessed as change in cellular morphology; type: cell-based, Canis lupus familiaris; details: dog, MDCK cells; outline: as §2
[24] = tested on: MDCK; assay: as §6; type: cell-based, Canis lupus familiaris; details: dog, mdck; outline: as §2
[25] = tested on: Klebsiella pneumoniae; assay: Antibacterial activity against Klebsiella pneumoniae assessed as growth inhibition at 50 ug/ml by cup-plate method (reference value: 8 to 10 mm); type: functional; details: read-out: DIZ
[26] = tested on: CCRF-CEM; assay: Cytotoxicity against Homo sapiens (human) CEM cells assessed as growth inhibition after 72 hr by coulter counter analysis; type: functional, cell-based; outline: as §4
[27] = tested on: Punta Toro virus; assay: Antiviral activity against Punta Toro virus infected in African green monkey Vero cells assessed as reduction of virus-induced cytopathic effect after 3 days by colorimetric formazan-based MTS assay; type: functional, organism-based; details: 72 h; outline: as §1
[28] = tested on: Human respirovirus 3; assay: Antiviral activity against Human parainfluenza virus 3 infected African green monkey Vero cells assessed as reduction of virus-induced cytopathic effect after 3 days by colorimetric formazan-based MTS assay; type: functional, organism-based; details: Human respirovirus 3, Vero, 72 h; outline: as §5
[29] = Cytotoxicity against Chlorocebus aethiops (African green monkey) Vero cells assessed as change in cellular morphology; type: cell-based; details: chlorocebus sabaeus
[30] = tested on: Coxsackievirus B4; assay: Antiviral activity against Human coxsackievirus B4 infected African green monkey Vero cells assessed as reduction of virus-induced cytopathic effect after 3 days by colorimetric formazan-based MTS assay; type: functional, organism-based; details: Enterovirus B, 72 h; outline: as §1
[31] = tested on: Human alphaherpesvirus 2; assay: Antiviral activity against Human herpesvirus 2 strain G infected human HEL cells assessed as reduction of virus-induced cytopathic effect after 3 days by colorimetric formazan-based MTS assay; type: functional, organism-based; details: Human alphaherpesvirus 2, strain G, 72 h; outline: as §1
[32] = tested on: Coxsackievirus B4; assay: Antiviral activity against Human coxsackievirus B4 infected human HeLa cells assessed as reduction of virus-induced cytopathic effect after 3 days by colorimetric formazan-based MTS assay; type: functional, organism-based; details: Enterovirus B, 72 h; outline: as §1
[33] = tested on: Respirovirus muris; assay: Antiviral activity against Sendai virus infected African green monkey Vero cells assessed as reduction of virus-induced cytopathic effect after 3 days by colorimetric formazan-based MTS assay; type: functional, organism-based; details: 72 h
[34] = tested on: Feline infectious peritonitis virus; assay: Antiviral activity against Feline Infectious peritonitis virus infected cat CRFK cells assessed as reduction of virus-induced cytopathic effect after 3 days by colorimetric formazan-based MTS assay; type: functional, organism-based; details: Alphacoronavirus 1, CRFK, 72 h; outline: as §1
[35] = tested on: Human alphaherpesvirus 1; assay: Antiviral activity against Human herpesvirus 1 strain KOS infected human HEL cells assessed as reduction of virus-induced cytopathic effect after 3 days by colorimetric formazan-based MTS assay; type: functional, organism-based; details: Human alphaherpesvirus 1, KOS, 72 h; outline: as §1
[36] = Cytotoxicity against Homo sapiens (human) HEL cells assessed as change in cellular morphology; type: cell-based
[37] = tested on: Vesicular stomatitis virus; assay: Antiviral activity against Vesicular stomatitis virus infected human HeLa cells assessed as reduction of virus-induced cytopathic effect after 3 days by colorimetric formazan-based MTS assay; type: functional, organism-based; details: 72 h; outline: as §1

Compound: CCN(CC)CN1C(=O)/C(=N/NC(N)=S)c2cc(Cl)ccc21
- EC50 [1]: > 20 µM
- zone of inhibition at 50 µg/mL [2]: 11 mm
- zone of inhibition at 50 µg/mL [3]: 11 mm
- EC50 [4]: > 100 µM
- zone of inhibition at 50 µg/mL [5]: 11 mm
- zone of inhibition at 50 µg/mL [6]: 21 mm
- zone of inhibition at 50 µg/mL [7]: 11 mm
- EC50 [8]: > 100 µM
- EC50 [9]: > 100 µM
- CC50 [10]: > 100 µM
- TIME [11]: 0.0338 h
- EC50 [12]: > 20 µM
- MCC [13]: > 100 µM
- CC50 [14]: > 100 µM
- zone of inhibition at 50 µg/mL [15]: 11 mm
- IC50 [16]: 148 µM
- EC50 [17]: 20 µM
- EC50 [18]: > 20 µM
- EC50 [19]: > 100 µM
- zone of inhibition at 50 µg/mL [20]: 11 mm
- inhibition [21]: 34.6%
- EC50 [22]: > 100 µM
- MCC [23]: 100 µM
- CC50 [24]: 78.3 µM
- zone of inhibition at 50 µg/mL [25]: 11 mm
- IC50 [26]: 71 µM
- EC50 [27]: > 100 µM
- EC50 [28]: > 100 µM
- MCC [29]: > 100 µM
- EC50 [30]: > 100 µM
- EC50 [31]: > 100 µM
- EC50 [32]: > 100 µM
- EC50 [33]: > 100 µM
- EC50 [34]: > 100 µM
- EC50 [35]: > 100 µM
- MCC [36]: > 100 µM
- EC50 [37]: > 100 µM

Compound: O=C(O)[C@H]1/C(=C/CO)O[C@@H]2CC(=O)N21
- TIME [11]: 0.0668 h
- inhibition [21]: 67%

Compound: Nc1ccn(C[C@@H](CO)OCP(=O)(O)O)c(=O)n1 [CIDOFOVIR]
- EC50 [4]: 6 µM
- EC50 [9]: > 250 µM
- EC50 [31]: 1.5 µM
- EC50 [35]: 5 µM
- MCC [36]: > 250 µM

Compound: OC(Cn1cncn1)(Cn1cncn1)c1ccc(F)cc1F [FLUCONAZOLE]
- zone of inhibition at 50 µg/mL [2]: 31 mm
- zone of inhibition at 50 µg/mL [20]: 31 mm

Compound: Nc1nc2c(ncn2COCCO)c(=O)[nH]1 [ACYCLOVIR]
- EC50 [9]: > 250 µM
- EC50 [17]: > 250 µM
- EC50 [31]: 0.7 µM
- MCC [36]: > 250 µM

Compound: O=c1[nH]c(=O)n([C@H]2C[C@H](O)[C@@H](CO)O2)cc1/C=C/Br [BRIVUDINE]
- EC50 [4]: > 250 µM
- EC50 [9]: > 250 µM
- EC50 [17]: 29 µM
- MCC [36]: > 250 µM
